pIC50: −log10 of the molar value. In brackets after ≈: the same amount, converted by molar mass. Activity calls are given as the source filed them. The rule behind the calls is not given here.
tested on: Meriones unguiculatus; test: Toxicity against jird infected with adult Brugia malayi assessed as behavioural change at 100 mg/kg, sc qd for 5 days measured up to 56 days; format: organism-based; set-up: dose 100 mg/kg, route subcutaneous; settings: gerbil, in vivo

Compound | Activity
CC(=O)O[C@H]1CC[C@]2(C)[C@H]3C(=O)C=C4[C@@H]5C[C@@](C)(C(=O)NCc6ccccc6)CC[C@]5(C)CC[C@@]4(C)[C@]3(C)CC[C@H]2C1(C)C | Non-toxic

tested on: Brugia malayi; test: Antifilarial activity adult against Brugia malayi infected in jirds assessed as sterile female worms recovered from host at 25 mg/kg, sc qd for 5 days measured after 56 days relative to control; format: functional; settings: route subcutaneous
How it was run: (§1)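 Jirds (Meriones unguiculatus) infected with B. malayi were dosed s.c. once daily for 5 days, at 100 mg/kg or, for the reference drug, 25 mg/kg; vehicle-treated animals served as controls (4–6 animals per group). Microfilariae in the peritoneal cavity were assessed on days 7/8 after treatment began. Recovered adult worms were counted as % inhibition over untreated control, with % sterile females scored. Data are mean ± SD, compared by Student's t test.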

Compound | Activity [%]
CCN(CC)C(=O)N1CCN(C)CC1.O=C(O)CC(O)(CC(=O)O)C(=O)O [DIETHYLCARBAMAZINE CITRATE] | 11

tested on: Brugia malayi; test: Antifilarial activity against adult Brugia malayi infected in jirds assessed as sterile female worms recovered from host at 100 mg/kg, sc qd for 5 days measured after 56 days relative to control; format: functional; settings: route subcutaneous; how it was run: as §1

Compound | Activity [%]
CC(=O)O[C@H]1CC[C@]2(C)[C@H]3C(=O)C=C4[C@@H]5C[C@@](C)(C(=O)NCc6ccccc6)CC[C@]5(C)CC[C@@]4(C)[C@]3(C)CC[C@H]2C1(C)C | 11

tested on: Brugia malayi; test: Antifilarial activity against adult Brugia malayi infected in jirds assessed as reduction in worms recovered from host at 25 mg/kg, sc qd for 5 days measured after 56 days relative to control; format: functional, organism-based; set-up: dose 25 mg/kg; settings: not given; how it was run: as §1

Compound | Activity
CCN(CC)C(=O)N1CCN(C)CC1.O=C(O)CC(O)(CC(=O)O)C(=O)O [DIETHYLCARBAMAZINE CITRATE] | inactive

tested on: Brugia malayi; test: Antifilarial activity against adult Brugia malayi infected in jirds assessed as reduction in worms recovered from host at 100 mg/kg, sc qd for 5 days measured after 56 days relative to control; format: functional; set-up: scale not given: the % may be the effect or the level left; settings: route subcutaneous; how it was run: as §1

Compound | Activity [%]
CC(=O)O[C@H]1CC[C@]2(C)[C@H]3C(=O)C=C4[C@@H]5C[C@@](C)(C(=O)NCc6ccccc6)CC[C@]5(C)CC[C@@]4(C)[C@]3(C)CC[C@H]2C1(C)C | 54.21

tested on: Brugia malayi; test: Antifilarial activity against adult Brugia malayi infected in jirds assessed as decrease in microfilarial activity isolated from host peritoneal cavity at 25 mg/kg, sc qd for 5 days measured after 7 to 8 days; format: functional, organism-based; set-up: dose 25 mg/kg; settings: not given; how it was run: as §1

Compound | Activity
CCN(CC)C(=O)N1CCN(C)CC1.O=C(O)CC(O)(CC(=O)O)C(=O)O [DIETHYLCARBAMAZINE CITRATE] | inactive

tested on: Brugia malayi; test: Antifilarial activity against adult Brugia malayi infected in jirds assessed as decrease in microfilarial activity isolated from host peritoneal cavity at 100 mg/kg, sc qd for 5 days measured after 7 to 8 days; format: functional, organism-based; set-up: dose 100 mg/kg; settings: not given; how it was run: as §1

Compound | Activity
CC(=O)O[C@H]1CC[C@]2(C)[C@H]3C(=O)C=C4[C@@H]5C[C@@](C)(C(=O)NCc6ccccc6)CC[C@]5(C)CC[C@@]4(C)[C@]3(C)CC[C@H]2C1(C)C | inactive

tested on: Brugia malayi; test: Ratio of diethylcarbamazine citrate IC50 to compound IC50 for microfilariae Brugia malayi; format: functional; settings: not given

Compound | Ratio IC50
CC(=O)O[C@H]1CC[C@]2(C)[C@H]3C(=O)C=C4[C@@H]5C[C@@](C)(C(=O)NCc6ccccc6)CC[C@]5(C)CC[C@@]4(C)[C@]3(C)CC[C@H]2C1(C)C | 160

tested on: Brugia malayi; test: Ratio of diethylcarbamazine citrate LC100 to compound LC100 for female adult Brugia malayi; format: functional; settings: not given

Compound | Ratio
CC(=O)O[C@H]1CC[C@]2(C)[C@H]3C(=O)C=C4[C@@H]5C[C@@](C)(C(=O)NCc6ccccc6)CC[C@]5(C)CC[C@@]4(C)[C@]3(C)CC[C@H]2C1(C)C | 32

tested on: not listed separately; test: Selectivity index, ratio of CC50 for african green monkey Vero cells to IC50 for microfilariae Brugia malayi; format: functional; settings: not given
How it was run: (§2)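 Selectivity index was calculated as CC50 (concentration killing 50% of cells) divided by the motility IC50 (concentration giving 50% motility inhibition). This was done separately for female adult worms and for microfilariae of B. malayi.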

Compound | Ratio CC50/IC50
CCN(CC)C(=O)N1CCN(C)CC1.O=C(O)CC(O)(CC(=O)O)C(=O)O [DIETHYLCARBAMAZINE CITRATE] | 25.7
CC(=O)O[C@H]1CC[C@]2(C)[C@H]3C(=O)C=C4[C@@H]5C[C@@](C)(C(=O)NCc6ccccc6)CC[C@]5(C)CC[C@@]4(C)[C@]3(C)CC[C@H]2C1(C)C | 264.06

tested on: not listed separately; test: Selectivity index, ratio of CC50 for african green monkey Vero cells to IC50 for female adult Brugia malayi; format: functional; settings: not given; how it was run: as §2

Compound | Ratio CC50/IC50
CCN(CC)C(=O)N1CCN(C)CC1.O=C(O)CC(O)(CC(=O)O)C(=O)O [DIETHYLCARBAMAZINE CITRATE] | 31.5
CC(=O)O[C@H]1CC[C@]2(C)[C@H]3C(=O)C=C4[C@@H]5C[C@@](C)(C(=O)NCc6ccccc6)CC[C@]5(C)CC[C@@]4(C)[C@]3(C)CC[C@H]2C1(C)C | 66.02

tested on: not listed separately; test: Cytotoxicity against african green monkey Vero cells; format: cell-based; settings: chlorocebus sabaeus

Compound | CC50 [µg/mL]
CCN(CC)C(=O)N1CCN(C)CC1.O=C(O)CC(O)(CC(=O)O)C(=O)O [DIETHYLCARBAMAZINE CITRATE] | 9100
CC(=O)O[C@H]1CC[C@]2(C)[C@H]3C(=O)C=C4[C@@H]5C[C@@](C)(C(=O)NCc6ccccc6)CC[C@]5(C)CC[C@@]4(C)[C@]3(C)CC[C@H]2C1(C)C | 584 (≈ 970 µM)

tested on: Brugia malayi; test: Antifilarial activity against microfilariae Brugia malayi assessed as inhibition of motility after 24 hrs by microscopic analysis; format: functional, organism-based; settings: not given
How it was run: (§3)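 In vitro, female adult worms and microfilariae of Brugia malayi were scored for motility. LC100 is the concentration giving 100% motility inhibition, which is taken as parasite death. IC50 is the concentration giving 50% motility inhibition. Adult worms were also run in a parallel MTT reduction assay, reported as mean % inhibition.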

Compound | LC100 [µM]
CCN(CC)C(=O)N1CCN(C)CC1.O=C(O)CC(O)(CC(=O)O)C(=O)O [DIETHYLCARBAMAZINE CITRATE] | 500
CC(=O)O[C@H]1CC[C@]2(C)[C@H]3C(=O)C=C4[C@@H]5C[C@@](C)(C(=O)NCc6ccccc6)CC[C@]5(C)CC[C@@]4(C)[C@]3(C)CC[C@H]2C1(C)C | 50

same assay, conditions: Brugia malayi, 24 h

Compound | pIC50
CCN(CC)C(=O)N1CCN(C)CC1.O=C(O)CC(O)(CC(=O)O)C(=O)O [DIETHYLCARBAMAZINE CITRATE] | 3.45
CC(=O)O[C@H]1CC[C@]2(C)[C@H]3C(=O)C=C4[C@@H]5C[C@@](C)(C(=O)NCc6ccccc6)CC[C@]5(C)CC[C@@]4(C)[C@]3(C)CC[C@H]2C1(C)C | 5.66

tested on: Brugia malayi; test: Antifilarial activity against female adult Brugia malayi assessed as inhibition of motility after 24 hrs by microscopic analysis; format: functional, organism-based; settings: not given; how it was run: as §3

Compound | LC100 [µM]
CCN(CC)C(=O)N1CCN(C)CC1.O=C(O)CC(O)(CC(=O)O)C(=O)O [DIETHYLCARBAMAZINE CITRATE] | 800
CC(=O)O[C@H]1CC[C@]2(C)[C@H]3C(=O)C=C4[C@@H]5C[C@@](C)(C(=O)NCc6ccccc6)CC[C@]5(C)CC[C@@]4(C)[C@]3(C)CC[C@H]2C1(C)C | 25

same assay, conditions: Brugia malayi, 24 h

Compound | pIC50
CCN(CC)C(=O)N1CCN(C)CC1.O=C(O)CC(O)(CC(=O)O)C(=O)O [DIETHYLCARBAMAZINE CITRATE] | 3.54
CC(=O)O[C@H]1CC[C@]2(C)[C@H]3C(=O)C=C4[C@@H]5C[C@@](C)(C(=O)NCc6ccccc6)CC[C@]5(C)CC[C@@]4(C)[C@]3(C)CC[C@H]2C1(C)C | 5.05

tested on: Brugia malayi; test: Antifilarial activity against female adult Brugia malayi assessed as inhibition of MTT reduction at LC100 concentration after 24 hrs; format: functional; settings: not given

Compound | inhibition (INH) [%]
CCN(CC)C(=O)N1CCN(C)CC1.O=C(O)CC(O)(CC(=O)O)C(=O)O [DIETHYLCARBAMAZINE CITRATE] | 64
CC(=O)O[C@H]1CC[C@]2(C)[C@H]3C(=O)C=C4[C@@H]5C[C@@](C)(C(=O)NCc6ccccc6)CC[C@]5(C)CC[C@@]4(C)[C@]3(C)CC[C@H]2C1(C)C | 48.79
